Assay results reported in ChEMBL document CHEMBL3352193, “Synthesis of novel substituted purine derivatives and identification of the cell death mechanism” (Eur J Med Chem, 2015).
pIC50: −log10 of the molar value. Calls of active or inactive are those of the source. The rule behind the calls is not given here.

Legend:
[1] = Cytotoxicity against human SNU182 cells after 72 hrs by SRB assay; type: functional, cell-based; conditions: SNU-182, 72 h
In short: (§1)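 Liver cancer cell panel, SRB assay after 72 h exposure to ten concentrations (DMSO vehicle under 1%). TCA-fixed, SRB-stained, absorbance at 515 nm. Percent cell death calculated against DMSO-only wells, and IC50 read from dose–response curves.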

[2] = Cytotoxicity against human HuH7 cells after 72 hrs by SRB assay; type: functional, cell-based; conditions: Huh-7, 72 h
In short: (§2)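 Sulforhodamine B assay. Cells seeded at 2000–10,000/well and treated the next day in triplicate with ten concentrations (DMSO vehicle, under 1% final) for 24, 48 or 72 h at 37 °C, 5% CO2. Fixed with ice-cold TCA for 1 h at 4 °C, stained with 0.4% SRB in 1% acetic acid, dye solubilized in 10 mM Tris base, A515 read. % inhibition = 100 × (1 − OD drug/OD DMSO). IC50 taken from dose–response curves.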

HepG2 [3] = test: Cytotoxicity against human HepG2 cells after 24 hrs by SRB assay; type: functional, cell-based; conditions: HepG2, 24 h; in short: as §2
Mahlavu [4] = test: Reduction in intrinsic cellular ATP consumption in human Mahlavu cells at IC50 after 24 hrs by bioluminescence assay; type: functional, cell-based
In short: (§3)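 Cells treated for 24 h, with staurosporine as positive control and DMSO-only controls. 20 µg lysate protein in kinase buffer (40 mM Tris-HCl pH 7.6, 20 mM MgCl2, 0.1 mg/ml BSA), no exogenous ATP added. Luciferase ATP-detection reagent added, 10 min in the dark at room temperature, then luminescence read. Higher signal taken as reduced ATP consumption.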

HepG2 [5] = test: Cytotoxicity against human HepG2 cells measured every 30 mins up to 120 hrs by RT-CES method
Huh-7 [6] = test: Cytotoxicity against human HuH7 cells measured every 30 mins up to 120 hrs by RT-CES method
[7] = Cytotoxicity against human SKHEP1 cells after 72 hrs by SRB assay; type: functional, cell-based; conditions: SK-HEP1, 72 h; in short: as §1
FOCUS = test: Cytotoxicity against human FOCUS cells assessed as condensed apoptotic nuclei after 72 hrs by Hoechst […] staining-based fluorescence microscopy; type: functional, cell-based
Huh-7 [8] = test: Reduction in intrinsic cellular ATP consumption in human HuH7 cells at IC50 after 24 hrs by bioluminescence assay; type: functional, cell-based; in short: as §3
T47D = test: Cytotoxicity against human T47D cells after 72 hrs by SRB assay; type: functional, cell-based
[9] = Cytotoxicity against human Hep3B cells after 72 hrs by SRB assay; type: functional, cell-based, Hep 3B2; in short: as §1
[10] = Cytotoxicity against human Mahlavu cells after 24 hrs by SRB assay; type: functional, cell-based; in short: as §2
[11] = Cytotoxicity against human FOCUS cells after 48 hrs by SRB assay; type: functional, cell-based; in short: as §2
[12] = Cytotoxicity against human Mahlavu cells after 72 hrs by SRB assay; type: functional, cell-based; in short: as §2
[13] = Cytotoxicity against human HuH7 cells after 48 hrs by SRB assay; type: functional, cell-based; conditions: Huh-7, 48 h; in short: as §2
Huh-7 [14] = test: Cytotoxicity against human HuH7 cells assessed as condensed apoptotic nuclei after 72 hrs by Hoechst […] staining-based fluorescence microscopy; type: functional, cell-based
[15] = Cytotoxicity against human HCT116 cells after 72 hrs by SRB assay; type: functional, cell-based; conditions: HCT-116, 72 h
In short: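 SRB screen. Cells seeded at 2000–10,000/well and treated next day for 72 h with 40, 20, 10, 5 and 2.5 µM (DMSO under 1%). TCA fixation, 0.4% SRB staining, Tris solubilization, absorbance at 515 nm. Growth inhibition calculated relative to DMSO-only wells. IC50 derived from the five-concentration inhibition percentages.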

Huh-7 [16] = test: Cytotoxicity against human HuH7 cells at 2.5 to 40 uM by RT-CES method; type: functional, cell-based; conditions: TDE = time-dependent effect
In short: (§4)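 Real-time impedance sensing (xCELLigence) on E-96 plates, run in triplicate. 2000 cells/well seeded; the next day medium was partly replaced and the compound added at 40, 20, 10, 5 or 2.5 µM, with DMSO-only and medium-only wells. Cell Index recorded every 30 min for at least 120 h at 37 °C, 5% CO2.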

Huh-7 [17] = test: Induction of senescence in human HuH7 cells at IC50 to IC100 after 3 to 6 days by BrdU staining-based assay; type: functional, cell-based
In short: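 Huh7 cells (5000) on coverslips in 6-well plates, treated with compound at IC50 and IC100, doxorubicin 25 ng/ml, or DMSO for 3 and 6 days. Medium refreshed 24 h before assay, containing 30 µM BrdU in one plate. SA-β-gal staining and BrdU incorporation assessed in parallel.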

HepG2 [18] = test: Cytotoxicity against human HepG2 cells after 72 hrs by SRB assay; type: functional, cell-based; conditions: HepG2, 72 h; in short: as §2
Mahlavu [19] = test: Induction of apoptosis in human Mahlavu cells assessed as total cytochrome c level at IC50 after 72 hrs by Western blotting analysis; type: functional, cell-based
[20] = Cytotoxicity against human HuH7 cells after 24 hrs by SRB assay; type: functional, cell-based; conditions: Huh-7, 24 h; in short: as §2
[21] = Cytotoxicity against human SNU475 cells after 72 hrs by SRB assay; type: functional, cell-based, SNU-475; conditions: for pIC50: Homo sapiens, SNU-475, 72 h, read-out: IC50; in short: as §1
HepG2 [22] = test: Cytotoxicity against human HepG2 cells at 2.5 to 40 uM by RT-CES method; type: functional, cell-based; conditions: TDE = time-dependent effect; in short: as §4
[23] = Cytotoxicity against human Mahlavu cells after 48 hrs by SRB assay; type: functional, cell-based; in short: as §2
HepG2 [24] = test: Cytotoxicity against human HepG2 cells after 48 hrs by SRB assay; type: functional, cell-based; conditions: HepG2, 48 h; in short: as §2
Mahlavu [25] = test: Induction of […] in human Mahlavu cells assessed as PARP cleavage at IC50 after 72 hrs by Western blotting analysis; type: functional, cell-based
Mahlavu [26] = test: Cytotoxicity against human Mahlavu cells at 2.5 to 40 uM by RT-CES method; type: functional, cell-based; conditions: TDE = time-dependent effect; in short: as §4
[27] = Cytotoxicity against human FOCUS cells after 24 hrs by SRB assay; type: functional, cell-based; in short: as §2
Mahlavu [28] = test: Induction of apoptosis in human Mahlavu cells assessed as PARP cleavage at IC50 after 72 hrs by Western blotting analysis; type: functional, cell-based
PLC = test: Cytotoxicity against human PLC cells after 72 hrs by SRB assay; type: functional, cell-based; in short: as §1
Mahlavu [29] = test: Induction of apoptosis in human Mahlavu cells assessed as Bcl2 expression at IC50 after 72 hrs by Western blotting analysis; type: functional, cell-based
[30] = Cytotoxicity against human FOCUS cells after 72 hrs by SRB assay; type: functional, cell-based; in short: as §2
Mahlavu [31] = test: Cytotoxicity against human Mahlavu cells measured every 30 mins up to 120 hrs by RT-CES method

Compound	pIC50 [1]	pIC50 [2]	Activity (Mahlavu [4])	pIC50 [7]	Activity (FOCUS)	Activity (Huh-7 [8])	pIC50 (T47D)	pIC50 [9]	pIC50 [12]	Activity (Huh-7 [14])	pIC50 [15]	pIC50 (HepG2 [18])	Activity (Mahlavu [19])	Activity (Mahlavu [25])	Activity (Mahlavu [28])	pIC50 (PLC)	Activity (Mahlavu [29])	pIC50 [30]	pIC50 [21]	further results
FC(F)(F)c1ccc(N2CCN(c3ncnc4c3ncn4C3CCCC3)CC2)cc1	5.02	6.70	Active	6.70	Active	Active	> 7.00	6.10	7.00	Active	> 7.00	6.70	inactive	inactive	inactive	5.19	inactive	7.00		pIC50 (HepG2 [3]): 5.92; Activity (HepG2 [5]): Dose-dependent effect; Activity (Huh-7 [6]): Dose-dependent effect; pIC50 [10]: 4.30; pIC50 [11]: 6.52; pIC50 [13]: 5.85; Activity (Huh-7 [16]): tde; Activity (Huh-7 [17]): Active; pIC50 [20]: 5.57; IC50 ([21]; snu-475): Not Active; Activity (HepG2 [22]): tde; pIC50 [23]: 6.52; pIC50 (HepG2 [24]): 6.10; Activity (Mahlavu [26]): tde; pIC50 [27]: 4.78; Activity (Mahlavu [31]): Dose-dependent effect
Cc1ccc(S(=O)(=O)n2cnc3c(N4CCN(c5ccc(C(F)(F)F)cc5)CC4)ncnc32)cc1	5.08	5.85	Active	5.77	Active	Active	4.37	5.54	6.00	Active	5.35	5.92	inactive	inactive	inactive	5.43	inactive	6.00	5.27	
FC(F)(F)c1ccc(N2CCN(c3ncnc4[nH]cnc34)CC2)cc1	4.26	5.49	Active	5.31	Active	Active	4.40	5.17	5.64	Active	5.29	5.43	inactive	inactive	inactive	4.98	inactive	5.54	5.02	
